In ChEMBL document CHEMBL1127826, “Inhibitors of acyl-CoA:cholesterol acyltransferase (ACAT). 7. Development of a series of substituted N-phenyl-N'-[(1-phenylcyclopentyl)methyl]ureas with enhanced hypocholesterolemic activity” (J Med Chem, 1994):

Columns and labels:
Rattus norvegicus [1] = assay: Compound was evaluated in experiment 2 for Change in total cholesterol at 10 (mg/kg) dose; type: functional
Method in brief: (§1)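 Chronic model in male Sprague-Dawley rats (200-225 g). Rats were fed chow with peanut oil 5.5%, cholesterol 1.5% and cholic acid ad libitum for 2 weeks. Test article was given by gavage once daily (morning) in the second week, as a CMC/Tween aqueous suspension. Blood was taken by cardiac puncture under ether 24 h after the last dose. Plasma total, HDL and nonHDL cholesterol were measured with an Abbott VP analyzer using dextran sulfate precipitation, reported as mg/dL and % change from control. Controls were cholesterol-fed rats and rats switched to chow in week 2.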

Rattus norvegicus [2] = assay: Compound was evaluated in experiment 2 for High density lipoproteins at 10 (mg/kg) dose; type: functional; method in brief: as §1
Rattus norvegicus [3] = assay: Compound was evaluated in experiment 2 for Change in High density lipoproteins at 3 (mg/kg) dose; type: functional; method in brief: as §1
Rattus norvegicus [4] = assay: Compound was evaluated in experiment 2 for change in non High density lipoprotein at the doses at 10 (mg/kg) dose; type: functional; method in brief: as §1
Rattus norvegicus [5] = assay: Compound was evaluated in experiment 2 for Total cholesterol at 1 (mg/kg) dose; type: functional; method in brief: as §1
Rattus norvegicus [6] = assay: Compound was evaluated in experiment 2 for non High density lipoproteins at 3 (mg/kg) dose; type: functional
Method in brief: (§2)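 Male Sprague-Dawley rats (200-225 g) were fed chow with peanut oil (5.5%), cholesterol (1.5%) and cholic acid (0.5%) ad libitum for 2 weeks. During week 2 they were gavaged daily each morning with compound in aqueous CMC/Tween suspension. Controls were fed the cholesterol diet for 2 weeks, or switched to chow for week 2. Rats were bled by cardiac puncture under ether 24 h post-dose. Plasma HDL-C was measured after dextran sulfate precipitation, along with nonHDL-C. Values are given in mg/dL and as % change from control.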

Rattus norvegicus [7] = assay: Compound was evaluated in experiment 2 for Change in High density lipoproteins at 1 (mg/kg) dose; type: functional; method in brief: as §1
Rattus norvegicus [8] = assay: Compound was evaluated in experiment 2 for High density lipoproteins at 3 (mg/kg) dose; type: functional; method in brief: as §1
Rattus norvegicus [9] = assay: Compound was evaluated in experiment 2 for non High density lipoproteins at 30 (mg/kg) dose; type: functional; method in brief: as §2
Rattus norvegicus [10] = assay: Compound was evaluated in experiment 2 for change in non High density lipoprotein at the doses at 30 (mg/kg) dose; type: functional; method in brief: as §2
Rattus norvegicus [11] = assay: Compound was evaluated in experiment 2 for non High density lipoproteins at 10 (mg/kg) dose; type: functional; method in brief: as §2
Rattus norvegicus [12] = assay: Compound was evaluated in experiment 2 for Total cholesterol at 30 (mg/kg) dose; type: functional; method in brief: as §1
Rattus norvegicus [13] = assay: Compound was evaluated in experiment 2 for non High density lipoproteins at 1 (mg/kg) dose; type: functional; method in brief: as §2
Rattus norvegicus [14] = assay: Compound was evaluated in experiment 2 for Total cholesterol at 10 (mg/kg) dose; type: functional; method in brief: as §1
Rattus norvegicus [15] = assay: Compound was evaluated in experiment 2 for Change in total cholesterol at 30 (mg/kg) dose; type: functional; method in brief: as §1
Rattus norvegicus [16] = assay: Compound was evaluated in experiment 2 for High density lipoproteins at 30 (mg/kg) dose; type: functional; method in brief: as §1
Rattus norvegicus [17] = assay: Compound was evaluated in experiment 2 for change in non High density lipoprotein at the doses at 3 (mg/kg) dose; type: functional; method in brief: as §1
Rattus norvegicus [18] = assay: Compound was evaluated in experiment 2 for Change in total cholesterol at 3 (mg/kg) dose; type: functional; method in brief: as §1
[19] = Compound was evaluated for the distribution coefficient at pH 7.4; type: physicochemical; conditions: octanol/water
Rattus norvegicus [20] = assay: Compound was evaluated in experiment 2 for Change in High density lipoproteins at 10 (mg/kg) dose; type: functional; method in brief: as §1
Rattus norvegicus [21] = organism: Rattus norvegicus; assay: Percent change in total cholesterol in peanut oil (5.5%)-, cholic acid (0.3%)-, Cholesterol (1.5%)-fed rats after a single dose.; type: functional
Method in brief: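 Male Sprague-Dawley rats (200-225 g), n=5-7/group, given a single oral dose at 4 p.m. as a suspension in 1.5% CMC/0.2% Tween-20 in water (50 mg/kg); controls received vehicle alone. The rats then had free access to chow with peanut oil, cholesterol and cholic acid. At 8 a.m. next day they were bled by cardiac puncture under ether, and serum total cholesterol was measured as % change versus controls (unpaired two-tailed t-test).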

[22] = molecular target: T1, Acyl-CoA:cholesterol acyltransferase (Oryctolagus cuniculus, UniProt Q95214); assay: Tested for in vitro inhibition against Acyl coenzyme A:cholesterol acyltransferase of intestinal microsomes in cholesterol-fed rabbits; design: species or system Microsome
T1 sequence (Q95214 whole entry): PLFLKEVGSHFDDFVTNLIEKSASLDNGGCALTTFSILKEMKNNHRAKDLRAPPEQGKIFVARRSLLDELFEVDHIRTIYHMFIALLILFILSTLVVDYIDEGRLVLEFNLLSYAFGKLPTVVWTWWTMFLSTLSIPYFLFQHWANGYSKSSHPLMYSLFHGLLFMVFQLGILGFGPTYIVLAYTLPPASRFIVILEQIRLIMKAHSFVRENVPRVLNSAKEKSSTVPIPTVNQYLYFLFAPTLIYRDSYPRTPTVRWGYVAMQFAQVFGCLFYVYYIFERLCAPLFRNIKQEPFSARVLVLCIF
Method in brief: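 Microsomes were prepared from intestine of cholesterol-fed rabbits. ACAT activity was measured using [1-14C]oleoyl-CoA as substrate. Each determination was run in triplicate.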

Rattus norvegicus [23] = assay: Compound was evaluated in experiment 2 for Total cholesterol at 3 (mg/kg) dose; type: functional; method in brief: as §1
Rattus norvegicus [24] = assay: Compound was evaluated in experiment 2 for Change in High density lipoproteins at 30 (mg/kg) dose; type: functional; method in brief: as §1
Rattus norvegicus [25] = assay: Compound was evaluated in experiment 2 for High density lipoproteins at 1 (mg/kg) dose; type: functional; method in brief: as §1
Rattus norvegicus [26] = assay: Compound was evaluated for the percentage change in total cholesterol in peanut oil (5.5%)-cholic acid (0.3%)-cholesterol (1.5%)-fed rat at 30 mg/kg; type: functional

**Q.** With `CC(C)c1cccc(C(C)C)c1NC(=O)NCC1(c2cccc(CN(C)C)c2)CCCC1` as the molecule, how does the “Change TC” value (Rattus norvegicus [1]) read?
**A.** Its value is -33%.

**Q.** And the HDL-C (Rattus norvegicus [2])?
**A.** Its HDL-C is 23.

**Q.** What about the “Change HDL -C” value (Rattus norvegicus [3]) of the same molecule?
**A.** The value was 31%.

**Q.** And the “Change non HDL-C” value (Rattus norvegicus [4])?
**A.** The value was -38%.

**Q.** And the TC (Rattus norvegicus [5])?
**A.** The TC was 292.

**Q.** What about the Non-HDL-C (Rattus norvegicus [6]) of the same molecule?
**A.** The Non-HDL-C was 212.

**Q.** What about the “Change HDL -C” value (Rattus norvegicus [7]) of the same molecule?
**A.** The value was 8%.

**Q.** And the HDL-C (Rattus norvegicus [8])?
**A.** Its HDL-C is 17.

**Q.** And the Non-HDL-C (Rattus norvegicus [9])?
**A.** The Non-HDL-C was 68.

**Q.** And the “Change non HDL-C” value (Rattus norvegicus [10])?
**A.** Its value is -76%.

**Q.** And the Non-HDL-C (Rattus norvegicus [11])?
**A.** The Non-HDL-C was 177.

**Q.** And the TC (Rattus norvegicus [12])?
**A.** The TC was 101.

**Q.** What about the Non-HDL-C (Rattus norvegicus [13]) of the same molecule?
**A.** The Non-HDL-C was 278.

**Q.** And the TC (Rattus norvegicus [14])?
**A.** Its TC is 200.

**Q.** What about the “Change TC” value (Rattus norvegicus [15]) of the same molecule?
**A.** The value was -66%.

**Q.** What about the HDL-C (Rattus norvegicus [16]) of the same molecule?
**A.** Its HDL-C is 33.

**Q.** And the “Change non HDL-C” value (Rattus norvegicus [17])?
**A.** The value was -25%.

**Q.** And the “Change TC” value (Rattus norvegicus [18])?
**A.** The value was -23%.

**Q.** And the logD [19]?
**A.** The logD was 4.8.

**Q.** And the “Change HDL -C” value (Rattus norvegicus [20])?
**A.** The value was 77%.

**Q.** And the “Delta TC” value (Rattus norvegicus [21])?
**A.** Its value is -22%.

**Q.** What about the IC50 [22] of the same molecule?
**A.** The IC50 was 63 nM.

**Q.** What about the TC (Rattus norvegicus [23]) of the same molecule?
**A.** The TC was 229.

**Q.** What about the “Change HDL -C” value (Rattus norvegicus [24]) of the same molecule?
**A.** The value was 154%.

**Q.** What about the HDL-C (Rattus norvegicus [25]) of the same molecule?
**A.** Its HDL-C is 14.

**Q.** What about the “Delta TC” value (Rattus norvegicus [26]) of the same molecule?
**A.** The value was -55%.
